Measurements from ChEMBL document CHEMBL1128687, “5-Methyl-6-phenyl-1,3,5,6-tetrahydro-3,6-methano-1,5-benzodiazocine-2,4-dione (BA 41899): representative of a novel class of purely calcium-sensitizing agents” (J Med Chem, 1995).
Activity calls are given as the source filed them. The calls are words filed in the database; no cut-off is given here.

Legend:
Sus scrofa [1] = species: Sus scrofa; experiment: Increase in isometric force of porcine myocardial skinned fibers at 30 uM; format: functional
Sus scrofa [2] = species: Sus scrofa; experiment: Effect on porcine myocardial skinned fibers at 1-100 uM (ineffective); format: functional
Cavia porcellus [3] = species: Cavia porcellus; experiment: Positive inotropic effect, increased isometric tension on guinea pig heart; format: functional
Summary of the method: (§1)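 Left atria from urethane-anaesthetized guinea pigs in Krebs–Henseleit medium at 32 °C, electrically stimulated isometrically at 2.5 s⁻¹ (also 0.25 s⁻¹); compound applied at 1–100 μM after equilibration, exposure up to 60 min; twitch force recorded, EC50 as concentration giving half-maximal effect.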

Sus scrofa [4] = species: Sus scrofa; experiment: Maximal activation of porcine myocardial skinned fibers at 40 uM [Ca2+] with 100 uM compound; format: functional
Sus scrofa [5] = species: Sus scrofa; experiment: Reduced [Ca2+] activated force development on porcine skinned myocardial fibers at 100 uM; format: functional; set-up: scale not given: the % may be the effect or the level left
Sus scrofa [6] = species: Sus scrofa; experiment: Maximal activation of porcine myocardial skinned fibers at 40 uM free [Ca2+] without compound; format: functional
Sus scrofa [7] = species: Sus scrofa; experiment: Increase in [Ca2+] activated force in porcine myocardial skinned fibers; format: functional, Myocardium
Sus scrofa [8] = species: Sus scrofa; experiment: Increased [Ca2+] activated force in porcine myocardial skinned fibers; format: functional; conditions: Myocardium
Cavia porcellus [9] = species: Cavia porcellus; experiment: Activating effect on Sarcolemmal Ca+2 channel uptake was determined; format: functional
[10] = target: T1, Alpha-2A adrenergic receptor (Homo sapiens) (UniProt P08913); experiment: Effect against Alpha-2 adrenergic receptor using clonidine as ligand; No effect; conditions: Cavia porcellus
T1 sequence (whole entry): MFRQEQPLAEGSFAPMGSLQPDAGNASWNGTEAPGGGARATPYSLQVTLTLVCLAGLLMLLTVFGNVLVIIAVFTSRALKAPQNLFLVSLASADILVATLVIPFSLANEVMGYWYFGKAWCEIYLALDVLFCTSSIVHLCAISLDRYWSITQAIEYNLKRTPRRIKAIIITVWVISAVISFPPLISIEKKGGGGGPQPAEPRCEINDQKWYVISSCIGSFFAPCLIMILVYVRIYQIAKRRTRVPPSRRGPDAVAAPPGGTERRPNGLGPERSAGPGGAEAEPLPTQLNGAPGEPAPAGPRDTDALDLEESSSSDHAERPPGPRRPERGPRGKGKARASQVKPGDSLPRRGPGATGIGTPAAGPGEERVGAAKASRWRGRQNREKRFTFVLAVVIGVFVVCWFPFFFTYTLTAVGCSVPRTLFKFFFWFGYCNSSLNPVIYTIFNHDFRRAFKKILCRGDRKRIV

Cavia porcellus [11] = species: Cavia porcellus; experiment: Inhibition of desmethoxyverapamil binding to Sarcolemmal Ca+2 channel (No effect)
Cavia porcellus [12] = species: Cavia porcellus; experiment: Activating effect on Sarcolemmal Ca+2 ATPase was determined
[13] = target: Beta-1 adrenergic receptor (Cavia porcellus) (UniProt B0FL73); experiment: Effect against Beta-1 adrenergic receptor using dehydroalprenolol as ligand; No effect
Sequence of Beta-1 adrenergic receptor (Cavia porcellus) (B0FL73 1-467): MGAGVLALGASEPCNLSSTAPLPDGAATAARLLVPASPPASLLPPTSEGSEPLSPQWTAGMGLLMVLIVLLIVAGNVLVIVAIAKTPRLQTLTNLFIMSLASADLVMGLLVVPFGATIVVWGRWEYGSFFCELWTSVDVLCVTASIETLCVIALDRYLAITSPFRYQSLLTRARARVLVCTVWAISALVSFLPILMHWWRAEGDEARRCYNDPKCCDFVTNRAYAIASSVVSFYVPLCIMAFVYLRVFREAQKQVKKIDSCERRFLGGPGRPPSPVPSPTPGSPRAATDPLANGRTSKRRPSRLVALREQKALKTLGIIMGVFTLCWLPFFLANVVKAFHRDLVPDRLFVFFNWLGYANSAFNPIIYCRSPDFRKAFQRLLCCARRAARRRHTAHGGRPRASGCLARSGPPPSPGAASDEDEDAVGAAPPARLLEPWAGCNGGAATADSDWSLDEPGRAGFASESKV

[14] = target: Phosphodiesterase 4 (Homo sapiens) (UniProt P27815+Q08499+Q07343+Q08493); experiment: Inhibition of Phosphodiesterase 4; format: protein assay; conditions: Cavia porcellus
[15] = target: T2, Alpha-1A adrenergic receptor (Homo sapiens) (UniProt P35348); experiment: Effect against Alpha-1 adrenergic receptor using prazosin as ligand; No effect; conditions: Cavia porcellus
T2 sequence (whole entry): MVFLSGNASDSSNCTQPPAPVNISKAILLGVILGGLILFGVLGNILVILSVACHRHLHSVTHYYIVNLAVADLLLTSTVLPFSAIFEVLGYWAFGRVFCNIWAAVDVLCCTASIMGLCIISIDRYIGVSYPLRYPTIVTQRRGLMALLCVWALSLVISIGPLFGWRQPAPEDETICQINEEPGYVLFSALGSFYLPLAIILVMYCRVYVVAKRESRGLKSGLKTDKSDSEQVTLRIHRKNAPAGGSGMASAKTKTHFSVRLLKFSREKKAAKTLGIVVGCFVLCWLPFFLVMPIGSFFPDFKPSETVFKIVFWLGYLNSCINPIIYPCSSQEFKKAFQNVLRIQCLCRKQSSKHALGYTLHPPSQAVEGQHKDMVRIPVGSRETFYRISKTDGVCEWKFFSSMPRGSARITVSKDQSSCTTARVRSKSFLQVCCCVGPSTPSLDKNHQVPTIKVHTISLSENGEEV

Cavia porcellus [16] = species: Cavia porcellus; experiment: Inotropic effect at 100 uM; Loses most of its inotropic activity due to resting tension; format: functional; summary of the method: as §1
[17] = target: GABA-A receptor; anion channel (Homo sapiens) (UniProt P14867+P47870+P18507+P28472+P48169+Q99928+Q9UN88+P34903+O00591+O14764+Q8N1C3+P18505+P78334+P47869+P31644+Q16445); experiment: Binding affinity against GABA-A benzodiazepine receptor using flunitrazepam; format: protein-complex assay; conditions: Cavia porcellus
Sus scrofa [18] = species: Sus scrofa; experiment: Increased contractile response in skinned myocardial fibers in presence of 0.1-10 uM free [Ca2+]; format: functional; conditions: Myocardium
[19] = target: Histamine H1 receptor (Cavia porcellus) (UniProt P31389); experiment: Effect against histamine H1 receptor; No effect
Sequence of Histamine H1 receptor (Cavia porcellus) (P31389 whole entry): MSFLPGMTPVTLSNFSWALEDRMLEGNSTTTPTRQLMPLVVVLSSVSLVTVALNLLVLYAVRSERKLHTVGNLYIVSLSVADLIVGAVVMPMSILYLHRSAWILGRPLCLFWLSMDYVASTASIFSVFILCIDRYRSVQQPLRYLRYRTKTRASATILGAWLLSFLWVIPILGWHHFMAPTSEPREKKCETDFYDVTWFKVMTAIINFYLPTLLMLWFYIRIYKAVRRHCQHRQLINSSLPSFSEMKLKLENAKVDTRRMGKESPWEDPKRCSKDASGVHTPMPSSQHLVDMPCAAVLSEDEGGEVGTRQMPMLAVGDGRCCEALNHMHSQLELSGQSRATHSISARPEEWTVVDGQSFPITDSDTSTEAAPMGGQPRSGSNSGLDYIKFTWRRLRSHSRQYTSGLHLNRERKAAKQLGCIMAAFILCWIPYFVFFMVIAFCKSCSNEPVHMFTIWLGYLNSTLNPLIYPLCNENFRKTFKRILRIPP

Sus scrofa [20] = species: Sus scrofa; experiment: Increased [Ca2+] activated force in porcine myocardial skinned fibers (Not effective); format: functional, Myocardium
Sus scrofa [21] = species: Sus scrofa; experiment: Increase in [Ca2+] activated force in porcine myocardial skinned fibers (ineffective); format: functional; conditions: Myocardium
Sus scrofa [22] = species: Sus scrofa; experiment: Increased [Ca2+] activated force in porcine myocardial skinned fibers by racemic mixture; format: functional; conditions: Myocardium
Cavia porcellus [23] = species: Cavia porcellus; experiment: Reduced spontaneous beating frequency at 1-100 uM in guinea pig heart; format: functional
Summary of the method: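 Right atria from urethane-anaesthetized guinea pigs, mounted isometrically in Krebs–Henseleit medium at 32 °C; spontaneous sinus-node beating rate recorded over 1–100 μM compound; EC50 taken as concentration giving half-maximal effect.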

Sus scrofa [24] = species: Sus scrofa; experiment: Increase in isometric force of myocardial skinned fibres at 30 uM with free [Ca2+]; format: functional
Sus scrofa [25] = species: Sus scrofa; experiment: Increase in isometric force in myocardial skinned fibres at 100 uM with free [Ca2+]; format: functional, Myocardium

**Q.** Which Effect (Sus scrofa [1]) does the source give for `COc1ccc(C(=O)N2CCCc3cc(C4=NNC(=O)SC4C)ccc32)cc1OC` (centres undefined) here?
**A.** 400%

**Q.** How did the Effect (Sus scrofa [2]) turn out when `CN1C(=O)C2(c3ccccc3)CC1C(=O)Nc1ccccc12` (centres undefined) was run?
**A.** inactive

**Q.** With `CN1C(=O)C2(c3ccccc3)CC1NC(=O)c1ccccc12` (centres undefined) as the compound, how does the Effect (Sus scrofa [2]) read?
**A.** inactive

**Q.** With `CN1C(=O)C2CC1(c1ccccc1)c1ccccc1C(=O)N2` (centres undefined) as the compound, how does the Effect (Sus scrofa [2]) read?
**A.** inactive

**Q.** For `CN1C(=O)C2CC1(c1ccccc1)c1ccccc1NC2=O` (single isomer, unassigned; (+)) [listing 1 of 2 here], which EC50 (Cavia porcellus [3]) is on record?
**A.** 8 µM

**Q.** And the Effect (Cavia porcellus [3])?
**A.** 40%

**Q.** What about the EC50 (Sus scrofa [4]) of the same compound?
**A.** 0.3 µM

**Q.** What about the Effect (Sus scrofa [5]) of the same compound?
**A.** 17%

**Q.** And the EC50 (Sus scrofa [6])?
**A.** 3 µM

**Q.** What about the Effect (Sus scrofa [7]) of the same compound?
**A.** 280%

**Q.** And the EC50 (Sus scrofa [8])?
**A.** 10 µM

**Q.** Which Effect (Cavia porcellus [9]) does the source give for `CN1C(=O)C2CC1(c1ccccc1)c1ccccc1NC2=O` (single isomer, unassigned; (+)) [listing 2 of 2 here] here?
**A.** inactive

**Q.** And the Effect [10]?
**A.** inactive

**Q.** And the Effect (Cavia porcellus [11])?
**A.** inactive

**Q.** What about the Effect (Cavia porcellus [12]) of the same compound?
**A.** inactive

**Q.** And the Effect [13]?
**A.** inactive

**Q.** What about the Effect [14] of the same compound?
**A.** inactive

**Q.** And the Effect [15]?
**A.** inactive

**Q.** And the Activity (Cavia porcellus [16])?
**A.** inactive

**Q.** And the Effect [17]?
**A.** inactive

**Q.** What about the Effect (Sus scrofa [18]) of the same compound?
**A.** Active

**Q.** What about the Effect [19] of the same compound?
**A.** inactive

**Q.** With `CN1C(=O)C2CC1(c1ccccc1)c1ccccc1NC2=O` (single isomer, unassigned; (-)) [listing 1 of 2 here] as the compound, how does the EC50 (Sus scrofa [20]) read?
**A.** Not Active

**Q.** Which Effect (Sus scrofa [21]) does the source give for `CN1C(=O)C2CC1(c1ccccc1)c1ccccc1NC2=O` (single isomer, unassigned; (-)) [listing 2 of 2 here] here?
**A.** inactive

**Q.** Which EC50 (Cavia porcellus [3]; Cavia porcellus, Heart) does the source give for `CN1C(=O)C2CC1(c1ccccc1)c1ccccc1NC2=O` (stereo in doubt) here?
**A.** 15 µM

**Q.** And the EC50 (Sus scrofa [22])?
**A.** 20 µM

**Q.** What about the Reduction (Cavia porcellus [23]) of the same compound?
**A.** 55%

**Q.** What about the Effect (Sus scrofa [24]) of the same compound?
**A.** 60%

**Q.** And the Effect (Sus scrofa [25])?
**A.** 60%
